For data set [1], the system named is HCT-116. In words: Induction of apoptosis in Bax-/- human HCT116 cells assessed as viable cells level incubated for 48 hrs by Annexin V-FITC/PI staining based cytometry (reference value: 92.9%). It is filed as functional. The gist of the method: (§1)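 Cells were plated at 5×10^5 per well and treated once 80% confluent. After trypsinisation and two washes in ice-cold PBS (pH 7.4), cells were stained with Annexin V-FITC and PI for 15 min at room temperature in the dark. Analysis was by flow cytometry. The legend gives vehicle or 4 µM for the p53-/- and Bax-/- lines.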

Data set [2] relates to HCT-116. Put plainly: Inhibition of colony formation of human HCT116 cells incubated for 24 hrs and measured after 10 days post dose in fresh medium by crystal violet staining based photography. It is filed as functional, cell-based. The gist of the method: (§2)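 Cells (HCT116, RKO, HCT116 p53-/-, HCT116 Bax-/-) seeded at 300 per well in 12-well plates for 48 h, then treated 24 h. Drug medium replaced with fresh medium; about 10 days later colonies stained 15 min with crystal violet, photographed and counted. Run in triplicate.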

Data set [3] relates to HCT-116. Put plainly: Induction of apoptosis in human HCT116 cells assessed as increase in cleaved PARP level at 4 to 8 uM incubated for 24 hrs by Western blot method. In kind it is functional, cell-based. An outline of the steps:
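Lysates were made in SDS buffer (2% SDS, 50 mM Tris-HCl pH 6.8) and quantified by BCA. Equal protein was run on 10% SDS-PAGE and transferred to PVDF. Membranes were blocked in 5% milk, probed overnight at 4 °C for cleaved PARP (1:1000) with GAPDH (1:5000), and detected with HRP secondary antibody and ECL.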
In general terms: Immunoblotting shows a protein as a band on a membrane.

Data set [4] has as its system HCT-116. Put plainly: Inhibition of colony formation of human HCT116 cells pre-treated with 7.5 mM L-NAC for 2 hrs followed by 16 to 32 uM compound addition and further incubated for 24 hrs and measured after 10 days post dose in fresh medium by crystal violet staining based photography. It is filed as functional, cell-based. An outline of the steps:
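HCT116 seeded at about 300 per well in 12-well plates and grown 2 h. Pre-treated 2 h with H2O, 7.5 mM L-NAC or GSH, then exposed to compound for 24 h. Colonies grown 10 days in fresh medium, stained with crystal violet and counted. Triplicate wells.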

Data set [5] concerns HCT-116. In words: […] of ROS generation in human HCT116 cells pre-treated with 7.5 mM GSH for […] followed by 8 uM compound addition and further incubated for 24 hrs by H2DCFDA dye based flow cytometry. In kind it is functional, cell-based. The gist of the method:
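HCT116 cells pre-treated 5 h with H2O, 7.5 mM L-NAC or 7.5 mM GSH, then exposed to compound for 24 h. Cells collected, washed twice in PBS, and resuspended in serum-free McCoy's 5A with 10 nM H2DCFDA for 20 min at 37 °C in the dark. After two PBS washes, relative ROS measured by flow cytometry.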
For orientation: Flow cytometry measures light scatter and fluorescence of single cells or particles in a stream.

Data set [6] deals with HCT-116. In words: Cytotoxicity against p53-/- human HCT116 cells assessed as reduction in cell viability incubated for 24 hrs by CCK8 assay. In kind it is functional, cell-based. An outline of the steps: (§3)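 Cells were seeded at 3×10^4 per well, grown 24 h, then exposed to increasing concentrations for 24 h. CCK-8 reagent was added for 1 h at 37 °C and absorbance was read at 450 nm. Cells were kept in McCoy's 5A with 10% FBS, and n=3.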
(Tetrazolium dyes change colour on reduction, which living cells bring about.)

A further data set deals with HeLa. In words: Cytotoxicity against human HeLa cells assessed as reduction in cell viability incubated for 24 hrs by MTT assay. It is filed as functional, cell-based. The gist of the method:
(§4)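 Cells were kept in McCoy's 5A with 10% fetal bovine serum, streptomycin and 100 units·mL⁻¹ penicillin at 37 °C under 5% CO₂/95% air. Viability was read by MTT optical density. IC50 is the concentration that lowers optical density by 50% relative to untreated cells. Values are means with SD of at least three independent determinations.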

The test system of data set [7] is HCT-116. In words: Cytotoxicity against Bax-/- human HCT116 cells assessed as reduction in cell viability incubated for 24 hrs by CCK8 assay. In kind it is functional, cell-based. The gist of the method:
as §3

Data set [8] concerns HCT-116. In words: Inhibition of colony formation of Bax-/- human HCT116 cells at 4 to 16 uM incubated for 24 hrs by crystal violet staining based photography. It is filed as functional, cell-based. The gist of the method:
as §2

Data set [9] concerns HCT-116. Put plainly: Induction of apoptosis in p53-/- human HCT116 cells assessed as late apoptotic cells level at 4 uM incubated for 48 hrs by Annexin V-FITC/PI staining based cytometry (reference value: 0.1%). It is filed as functional. The gist of the method: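 HCT116 p53-/- cells (Vogelstein line) in McCoy's 5A with 10% FBS, 37 °C, 5% CO2. Seeded at 5×10^5 in 6-well plates, treated with vehicle or 4 μM at 80% confluence. After treatment, trypsinised, washed twice in ice-cold PBS pH 7.4, and stained in binding buffer with Annexin V-FITC and PI for 15 min at room temperature in the dark. Read by flow cytometry.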

Data set [10] deals with HCT-116. In words: Induction of apoptosis in Bax-/- human HCT116 cells assessed as late apoptotic cells level incubated for 48 hrs by Annexin V-FITC/PI staining based cytometry (reference value: 0.1%). It is filed as functional. The gist of the method:
as §1

Data set [11] relates to HCT-116. Put plainly: Induction of apoptosis in human HCT116 cells assessed as G1 phase cells level at 4 uM incubated for 24 hrs by […]PI staining based cytometry (reference value: 65.2%). In kind it is functional. An outline of the steps: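 Cells were treated for 24 h, then fixed in 75% ethanol at -20 °C overnight. RNA was digested with 0.2 mg/mL RNase A for 30 min at 37 °C. Cells were stained with 50 µg/mL PI for 30 min in the dark, and DNA content was read by flow cytometry.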

Data set [12] concerns HCT-116. Put plainly: Cytotoxicity in human HCT116 cells assessed as reduction in cell viability pre-treated with 7.5 mM GSH followed by 16 to 32 uM compound addition and further incubated for 24 hrs by CCK8 assay. In kind it is functional, cell-based. The gist of the method:
(§5)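 HCT116 cells were pretreated with H2O, 7.5 mM L-NAC or 7.5 mM GSH, then exposed to 4, 16 or 32 µM for 24 h. Viability was read by CCK-8, with 1 h reagent incubation at 37 °C and absorbance at 450 nm. n=3.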

Data set [13] deals with RKO. In words: Cytotoxicity against human RKO cells assessed as reduction in cell viability incubated for 24 hrs by MTT assay. It is filed as functional, cell-based. An outline of the steps:
as §4

A short description of data set [14]: Solubility in water. It is filed as physicochemical.
Data set [15] concerns HCT-116. Put plainly: Cytotoxicity in human HCT116 cells assessed as reduction in cell viability pre-treated with 7.5 mM L-NAC followed by 16 to 32 uM compound addition and further incubated for 24 hrs by CCK8 assay. It is filed as functional, cell-based. The gist of the method: as §5
The subject of data set [16] is HCT-116. Put plainly: Induction of apoptosis in human HCT116 cells assessed as viable cells level incubated for 48 hrs by Annexin V-FITC/PI staining based cytometry (reference value: 98.7%). In kind it is functional.
Data set [17] has as its system RKO. In words: Cytotoxicity against human RKO cells assessed as reduction in cell viability incubated for 24 hrs by CCK8 assay. In kind it is functional, cell-based. An outline of the steps: as §3
The subject of the next data set is BGC-823. Put plainly: Cytotoxicity against human BGC823 cells assessed as reduction in cell viability incubated for 24 hrs by MTT assay. It is filed as functional, cell-based. The settings on record: BGC-823, 24 h. An outline of the steps: as §4
In data set [18] the test system is HCT-116. Put plainly: Induction of apoptosis in human HCT116 cells assessed as increase in cleaved PARP level pre-treated with 7.5 mM GSH for 6 hrs followed by 4 to 8 uM compound addition and further incubated for 24 hrs by Western blot method. In kind it is functional, cell-based.
Data set [19] concerns HCT-116. Put plainly: Induction of apoptosis in human HCT116 cells assessed as early apoptotic cells level incubated for 48 hrs by Annexin V-FITC/PI staining based cytometry (reference value: 1.1%). In kind it is functional.
A further data set deals with PC-3. Put plainly: Cytotoxicity against human PC3 cells assessed as reduction in cell viability incubated for 24 hrs by MTT assay. In kind it is functional, cell-based. The settings on record: PC-3, 24 h. The gist of the method: as §4

SMILES strings stand for the structures. Active and inactive are the calls of the source. The calls are words filed in the database; no cut-off is given here. Some results are limits rather than exact numbers.

Broadly, the IC50 is the concentration needed to halve the response being measured. By solubility is commonly meant the dissolved amount per volume that the medium holds.

As to `CCN(CC)CCCNC(=O)c1cn(CCCc2ccccc2)c2cc(Cl)ccc2c1=O.Cl`, the Activity is 65.1% in the data set on HCT-116 [1]; “Dose-dependent effect” with HCT-116 [6]; “Dose-dependent effect” in the data set on HCT-116 [7]; 1.3% with HCT-116 [9]; 1.7% with HCT-116 [10]; 42.4% with HCT-116 [11]. The Activity in the data set with HCT-116 [16] is reported as 62.5%; in the data set with HCT-116 [19], 29.4%. Also, the inhibition entry in the data set with HCT-116 [2] is “Dose-dependent effect”. The result in the data set on HCT-116 [3] was Active. Also, the inhibition result in the data set with HCT-116 [4] and with HCT-116 [5] was “inactive” each time. Also, the IC50 came to 3.52 µM in the data set with HeLa; 4.87 µM in the data set with RKO [13]; 4.87 µM with RKO [17]; 4.92 µM in the data set with BGC-823; 6.41 µM in the data set with PC-3. Further, the inhibition result in the data set with HCT-116 [8] was “Active”. Further, the outcome with HCT-116 [12], with HCT-116 [15] and in the data set with HCT-116 [18] was inactive. The solubility in [14] is > 10000 µg/mL. For the same compound, in the data set with RKO [17], the “growth inhibition (GI)” value is “Dose-dependent effect”.
